Dynein transport: inhibitors of GR-EGFP nuclear translocation, primary screen, dynein cargo transport inhibitor project, imaging, high-content, 3617.4 mouse cells; test concentration mostly 20 µM; stimulated with dexamethasone, 1 µM; stronger effect = lower value; z-score, hits read low; 0.47% of 220,000 active;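 active = plate z-score of nuclear minus cytoplasmic receptor signal below a set negative limit, without overly bright fluorescence or cell loss, cut at about -3.5 in these data, passing the limit was not always enough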;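 also: z-score of nuclear minus cytoplasmic ring GR-EGFP intensity difference per well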
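Buffer or medium: tet-free, stripped-serum medium; Also added: dexamethasone, 1.0 µM final; Technique: high-content fluorescence imaging after fixation; Times: 48 h induction, 1 h compound, 30 min dex at 37 °C; Read-out: per-cell GR-EGFP intensity, nucleus versus surrounding cytoplasmic ring, well-averaged.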
Autophagy mod: autophagy modulators in MEF cells, primary screen, imaging, high-content, MEF GFP-LC3 | 0.98% of 190,000 active | AID 463193, 2010 | calls only at 10 µM (by protocol) | MEF GFP-LC3 puncta imaging; test concentration mostly 10 µM;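 active = percentage of spot-positive cells more than 3 SD above its plate mean, without a fluorescence outlier flag or 80% toxicity; inconclusive = no clear call, values can overlap the other calls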;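 also: spot-positive cell cutoff set from DMSO-treated cells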
Ins promoter up: insulin promoter activators in MIN6 cells, imaging, high-content screening, mouse beta cells; MIN6 insulin promoter-GFP reporter; stronger effect = higher value; z-score at 5 µM; 0.3% of 190,000 active; AID 1625, 2009;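 active = z-score above 3 at 5 µM with at least 500 cells counted in the well; inconclusive = wells under 500 cells, flagged as cytotoxic or low count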
INS promoter inh: inhibitors of insulin promoter-driven GFP, primary screen, imaging, TRM-6 cells, eGFP reporter, cell count. inhibition, % at 2 µM. reporter expression induced with tamoxifen. AID 1273, 2008. 0.9% of 130,000 active;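 active = inhibition above the mean plus 3 SD, with well images judged a real hit on visual review, cut at about 60% in these data, passing the limit was not always enough; inconclusive = inhibition over the cutoff but images rejected on review; inactive = inhibition not above the cutoff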
* marks the source's active call; other numbers are inactive results; i = inactive; ? = inconclusive; . = no result given; + = active, no number. In the library only some 2% were active in any assay of this set; here they are far more common.

SMILES	Dynein transport	Autophagy mod	Ins promoter up	INS promoter inh
c1ccn2cc(-c3ccc4c(c3)OCCO4)nc2c1	-0.71	i	0.52	71*
O=C(NCCC1=CCCCC1)c1ccc(=O)oc1	-0.14	i	0.4	.
Cc1ccc(NC(=O)CCn2cccc2)cc1Cl	-1.2	i	3.2*	-27
N#CC(C(=O)NC1CCCCC1)c1nc2ccccc2nc1N1CCN(c2ccc(F)cc2)CC1 (stereo not drawn)	-0.14	+	-0.02	.
Cc1cccc2cc(CN(Cc3ccco3)C(=O)N3CCCC3)c(=O)[nH]c12	.	.	-1.1	.
Cn1cc(CN2CCc3ccccc3C2)c2ccccc21	1.8	i	-1	81*
Cn1c(=S)n(C)c2ccccc21	-0.8	i	.	42
CSCCC(NS(=O)(=O)c1ccc(Br)cc1)C(=O)OCC(=O)NC1CC1 (stereo not drawn)	-0.16	i	-0.27	83*
Cc1cc(C)cc(N=C2SC(CC(=O)Nc3ccccc3)C(=O)N2CCN2CCOCC2)c1 (stereo not drawn)	1.7	+	-0.72	.
O=C(Nc1ccccc1)Oc1cccc(Br)c1	-0.19	.	0.04	.
CCOC(=O)C1=C(C)NC2=C(C(=O)CC(c3cccs3)C2)C1c1cccs1 (stereo not drawn)	0.57	+	-0.31	-419
CCCCC(=O)NS(=O)(=O)c1ccc(N=NN(CC)CC)cc1	-0.11	i	-0.1	.
CCc1nnc(SCC(=O)Nc2ccc3c(c2)OCO3)o1	1.6	i	-0.76	68*
Cc1nn(-c2ccccn2)c2c1C(=O)CC(C)(C)C2Br (stereo not drawn)	-1.4	.	-0.16	.
CCOc1cc(CNCCO)cc(Br)c1OCc1ccccc1Cl	1.4	i	-3.9	.
Nc1c(C(=O)Nc2ccccc2)sc2nc(-c3ccco3)ccc12	-0.13	i	0.73	80*
N#C/C(=C\c1ccc(N2CCOCC2)o1)c1nc2ccccc2[nH]1	-0.65	?	.	-142
C=CCNc1cnn(CC(C)=O)c(=O)c1Br	-0.13	i	0.27	-6
Cc1ccc2[nH]c3c(=S)nc[nH]c3c2c1	0.25	i	-0.08	78*
O=C(NCc1cccnc1)c1ccccc1CCc1ccccc1	0.99	i	0.13	.
CCNC(=S)N1CCC(n2cnc3ccccc32)CC1	0.2	i	-0.22	.
COc1ccc(NC(=O)/C(Cl)=C(/Cl)S(=O)Cc2ccccc2Cl)cn1 (stereo not drawn)	-5*	i	?	i
COc1cccc(/C=N/Nc2nccnc2Cl)c1O	2	+	-3.5	0
CC(=O)c1cccc(NC(=O)N2C3CCC2CC(NC(=O)C2CC2)C3)c1 (stereo not drawn)	0.037	i	0.69	.
Cc1ccc(S(=O)(=O)NC(=O)c2ccc(-c3ccc(-c4ccccc4)cc3)o2)c(C)c1	1.2	i	-0.39	67*
SMILES	Dynein transport	Autophagy mod	Ins promoter up	INS promoter inh
Cc1cccc(CC2S/C(=N/c3ccccn3)NC2=O)c1 (stereo not drawn)	-0.18	+	0.18	35
COc1ccc(C(=O)/C=C/Nc2ccc(S(=O)(=O)Nc3onc(C)c3C)cc2)cc1	-0.37	i	-0.03	30
COc1ccc(N2CCN(CCNC(=O)c3ccc4c(c3)[nH]c(=S)n3c5ccccc5nc43)CC2)cc1	-0.41	i	0.07	.
Cc1sc2nc(SCC(=O)NCc3cccs3)[nH]c(=O)c2c1C	-1.2	i	0.23	91*
CN(C)c1ccc(/C=C(/C#N)C(=O)NCc2ccccc2)o1	1.6	+	16*	-227
Cc1c[nH]c(=O)c([N+](=O)[O-])c1	0.35	.	0.2	.
CCCC(C)NC(=S)Nc1cc(C)cc(C)c1 (stereo not drawn)	1.1	i	-2.2	0
Cc1nn(-c2ccccc2)c(C)c1N	1.3	i	-0.44	75*
COCC(C)n1c(C)cc(C(=O)Cn2c(=O)oc3ccccc32)c1C (stereo not drawn)	0.7	i	-0.55	79*
CCCCSc1nc(C)[nH]c1[N+](=O)[O-]	-0.64	i	.	75*
Fc1ccc(-c2nnc(Cc3ccc(Cl)cc3)o2)cc1	-0.15	.	-0.59	.
Cc1cccc(-c2ncc(CN3CCCC(CO)(Cc4ccccc4C)C3)cn2)c1 (stereo not drawn)	0.17	i	3.1*	.
O=c1c2ccccc2nc2c3ccccc3c(NCCN3CCOCC3)nn12	0.37	+	.	-9
Cc1cccc(Cn2cc(/C=C/[N+](=O)[O-])c3ccccc32)c1	-1.2	i	0.55	25
O=C1CCCN1CCCNc1ncnc2c1[nH]c1ccc(Cl)cc12	2.5	i	-0.88	81*
CNC(=O)COC(=O)c1cc(SC)ccc1Cl	1.7	+	0.25	.
N#Cc1ccsc1NC(=O)CN1CCN(c2ccccn2)CC1	-1.4	i	-2	-51
COc1ccc(C2=NOC(C(=O)NCc3cccs3)C2)cc1 (stereo not drawn)	0.55	+	-1.1	-23
Cc1ncccc1C(=O)N1CCCC(CNC(=O)C2(c3ccc(Cl)cc3)CC2)C1 (stereo not drawn)	-0.8	i	.	.
COC(=O)c1cc(OC)c(OC)cc1NC(=O)c1cc(C(C)(C)C)oc1C	-0.84	.	-0.84	.
Cc1cc(C)n(CC(=O)c2ccc(Cl)cc2)n1	0.24	i	0.38	.
Cc1nn2c(C(F)(F)F)cc(-c3ccc(Cl)cc3)nc2c1C(=O)N1CCOCC1	0.63	i	-0.16	79*
CC(NCC(O)COC1CCC(C(C)(C)C)CC1)c1ccccc1 (stereo not drawn)	0.56	+	-0.94	-24
O=S(=O)(Nc1ccc(N2CCOCC2)cc1)c1cccs1	0.58	i	0.71	23
O=[N+]([O-])c1cc(C(F)(F)F)ccc1Sc1nccn1Cc1ccccc1	0.028	i	1.1	-4
SMILES	Dynein transport	Autophagy mod	Ins promoter up	INS promoter inh
CN1CCN(CCCNC(=O)c2ccc(CSCc3cccc(Cl)c3)o2)CC1	3.5	i	-0.63	-92
Cc1cccc(C)c1NC(=O)NC1(C(=O)N2CCOCC2)CCCCC1	0.29	i	-0.78	-43
COc1cc(/C=C(\C#N)C(=O)NCC2CCCO2)ccc1OC(C)C (stereo not drawn)	0.23	i	0.09	70*
Cn1ccc(=S)c2ccccc21	-0.014	i	.	89*
CCN1/C(=C/c2ccc3cc(C)ccc3[n+]2CC)Sc2ccccc21	-5.1*	.	.	-170
COCC(C)n1c(C)cc(C(=O)COC(=O)c2oc3ccccc3c2C)c1C (stereo not drawn)	-0.47	i	-1.4	33
CCCCC1=CC2=C(c3ccco3)C(=O)C(C)(OC(=O)c3ccc(OC)cc3)C(=O)C2=CN1CC(C)C (stereo not drawn)	-1.3	.	4.3*	.
O=C(Nc1ccc(N2CCCCC2)cc1)c1cccnc1	1.1	i	3.4*	10
COc1ccc(-n2cc3c(-c4cccc(Br)c4)nnc(C)c3n2)cc1	-0.31	+	-0.93	-11
COc1ccc(Cn2nnnc2C(c2ccc(N(C)C)cc2)N2CCC(C(N)=O)CC2)cc1 (stereo not drawn)	-0.75	i	-0.13	.

Source: PubChem BioAssay
